This is one part of a sample in which hits are shown more often than they occur.
A1 apoptosis 2: blocks A1, raising caspase activity; MEF A1-2A-BIM cells, caspase-Glo luminescence, 3 h; percent of clofoctol response, DMSO zero; caspase activation, % (concentration not given with the values); 24,000 tested, under 10 active; in the data active means caspase activation above about 5.9%
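system = A1-2A-BIM-expressing MEF cells | quantity = 2500 MEF cells/well | dosing = 50 nL compound per well, pinned | schedule = overnight cell settling, then 3 h compound exposure, 37 °C | signal = luminescence from DEVD-luciferin Caspase-Glo reagent, 1:1 in 50 mM HEPES, 1 h RT | read-out = Caspase-3/7 activation, seen as rise in luminescence signal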
T cruzi intra: blocks T. cruzi growth inside host cells; activity score (inhibition), % at 5.01 µM; AID 651903; 4.9% of 22,000 active; intracellular Trypanosoma cruzi in host cells, plate reader; in the data active means activity score above about 55%;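 further: parasites and compound incubated about four days before reading; 0% = median of neutral control wells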
INS-1E ATP HTS: rescue of cytokine-induced death in INS-1E beta cells. 0.1% of 20,000 active. protection from cytokine-induced ATP loss, % at 10 µM. INS-1E cytokine-induced death, ATP luminescence, 48 h; normalised: neutral wells 0, positive control 100;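 active means mean replicate protection from cytokine-induced ATP loss at least 50% and at least 75% of replicates each reaching 50%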
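Material: INS-1E rat cells; Quantity: 8000 cells/well; Buffer or medium: phenol-red-free RPMI with 5% fetal bovine serum; Probe or stimulus: cytokine cocktail of IFN-γ, TNF-α and IL-1β; Compound dosing: single test concentration per compound, delivered by pin transfer; Incubation: 48 h co-treatment, 10 min post-lysis read; Signal: CellTiter-Glo luminescence.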
Starred values were filed as active, the others as inactive; ? = inconclusive; . = no result given.

SMILES | A1 apoptosis 2 | T cruzi intra | INS-1E ATP HTS
C#CCOc1ccc(/C=N/NC(=O)c2cccc(C(=O)NO)c2)cc1 | -7.8 | -4.3 | -7.5
COC(=O)CCCCCCC(=O)N/N=C/c1coc2ccccc2c1=O | 0.5 | -4.3 | 11.3
CC(C)NC(=O)Nc1ccc2c(c1)CC(=O)N([C@H](C)CO)C[C@H](C)[C@H](CN(C)Cc1ccc(-c3ccccc3)cc1)O2 | -0.2 | 67.3* | -21.0
C[C@H]1CN([C@@H](C)CO)C(=O)Cc2cc(NC(=O)Nc3ccccc3)ccc2O[C@H]1CN(C)Cc1ccc(Oc2ccccc2)cc1 | . | -3.9 | -15.9
Cc1ccc(S(=O)(=O)N(C)C[C@@H]2Oc3ccc(NS(=O)(=O)c4ccc(Cl)cc4)cc3C(=O)N([C@H](C)CO)C[C@@H]2C)cc1 | 0.7 | 40.4 | 4.8
Cc1ccc(S(=O)(=O)N(C)C[C@H]2Oc3ccc(NS(=O)(=O)c4ccccc4)cc3CC(=O)N([C@H](C)CO)C[C@H]2C)cc1 | -1.0 | 66.6* | 1.3
C[C@H](CO)N1C[C@H](C)[C@@H](CN(C)S(=O)(=O)c2cccs2)Oc2c(NC(=O)c3nc4ccccc4s3)cccc2C1=O | -0.4 | 57.1* | -6.3
C[C@@H]1CN([C@@H](C)CO)C(=O)Cc2cc(NC(=O)Nc3cccc4ccccc34)ccc2O[C@H]1CN(C)Cc1ccc(Cl)c(Cl)c1 | 0.9 | . | .
C[C@H]1CCCCO[C@H](CN(C)Cc2ccc(C(F)(F)F)cc2)[C@@H](C)CN([C@@H](C)CO)C(=O)c2cc(NC(=O)Nc3ccc(C(F)(F)F)cc3)ccc2O1 | 0.0 | . | .
COc1ccc(C#Cc2ccc3c(c2)[C@]2(C(=O)N3)[C@H](c3ccc(O)cc3)N3[C@H](c4ccccc4)[C@H](c4ccccc4)OC(=O)[C@H]3[C@@H]2C(=O)N2CCN(c3ncccn3)CC2)cc1 | 0.1 | . | .
Cc1ccc(S(=O)(=O)Nc2ccc3c(c2)CC(=O)N([C@H](C)CO)C[C@@H](C)[C@@H](CN(C)Cc2ccc(Oc4ccccc4)cc2)O3)cc1 | . | 65.1* | -22.0
C[C@@H]1CN([C@H](C)CO)C(=O)Cc2cc(NC(=O)Nc3ccc4c(c3)OCO4)ccc2O[C@H]1CN(C)Cc1ccc(Cl)c(Cl)c1 | . | 68.3* | -12.8
O=C(CCCCCC(=O)Nc1ccccc1O)N=NC=C1C=CN(O)C=C1 | -0.6 | . | .
C[C@H]1CN([C@@H](C)CO)C(=O)c2cccc(NS(=O)(=O)c3ccccc3)c2O[C@@H]1CN(C)Cc1ccc(Oc2ccccc2)cc1 | -0.9 | 12.9 | -4.4
O=C(CCCCCC(=O)Nc1ccccc1O)N/N=C/c1ccc(O)c(F)c1 | . | -22.2 | 6.8
C[C@@H]1CN([C@@H](C)CO)C(=O)Cc2cc(NS(=O)(=O)c3ccc(F)cc3)ccc2O[C@@H]1CN(C)Cc1ccccc1 | . | 40.3 | -8.3
O=C(NO)c1ccc(C(=O)N/N=C/c2ccccc2[N+](=O)[O-])cc1 | 1.4 | -20.5 | 18.0
CC(C)=CCC[C@@H](C)C/C=N/NC(=O)CCCCC(=O)NO | 0.2 | 13.9 | 2.6
O=C(O)CCCCCCC(=O)N=NC=C1C=CN(O)C=C1 | 0.7 | -2.9 | 0.2
COc1ccc(CCNC(=O)[C@@H]2c3ccccc3C(=O)N(Cc3ccccc3OC)[C@H]2c2ccc(CO)cc2)cc1 | -0.2 | . | .
C[C@@H]1CCCCO[C@H](CN(C)Cc2ccc(C(F)(F)F)cc2)[C@@H](C)CN([C@H](C)CO)C(=O)c2cc(NC(=O)Nc3ccc(C(F)(F)F)cc3)ccc2O1 | 1.3 | 70.7* | -37.9
C[C@@H]1CN([C@H](C)CO)C(=O)Cc2cc(NC(=O)Nc3ccc(F)cc3)ccc2O[C@@H]1CN(C)Cc1ccc(-c2ccccc2)cc1 | . | 61.1* | -28.9
C[C@@H]1CN([C@H](C)CO)C(=O)c2cccc(NC(=O)Nc3ccc(C(F)(F)F)cc3)c2O[C@@H]1CN(C)CC1CC1 | -0.2 | -38.9 | -8.8
C[C@@H]1CCCCO[C@@H](CN(C)Cc2ccc(C(F)(F)F)cc2)[C@@H](C)CN([C@H](C)CO)C(=O)c2cc(NC(=O)Nc3ccc(C(F)(F)F)cc3)ccc2O1 | . | 72.3* | -1.8
Cc1ccc(S(=O)(=O)N(C)C[C@H]2Oc3ccc(NS(=O)(=O)c4ccc(Cl)cc4)cc3CC(=O)N([C@@H](C)CO)C[C@H]2C)cc1 | 0.8 | ? | -17.7
COc1ccc(S(=O)(=O)Nc2ccc3c(c2)CC(=O)N([C@H](C)CO)C[C@H](C)[C@@H](CN(C)S(=O)(=O)c2cccs2)O3)cc1 | 0.0 | . | .
C[C@H](CO)N1C[C@H](C)[C@@H](CN(C)Cc2ccc(-c3ccccc3)cc2)OCc2cnnn2CCCC1=O | . | 65.4* | .
COc1ccc(NC(=O)Nc2ccc3c(c2)C(=O)N([C@H](C)CO)C[C@H](C)[C@H](CN(C)Cc2ccc(C(F)(F)F)cc2)OCCCC[C@@H](C)O3)cc1 | . | 71.4* | -4.0
COC(=O)CCCCCCC(=O)N/N=C/C1=CC[C@H]2C[C@@H]1C2(C)C | 0.3 | -7.6 | 7.1

Bioassay records as filed in PubChem BioAssay.
